Activity calls are given as the source filed them. No cut-off for these calls is given here.
Columns and labels:
Bacillus subtilis = assay: Antibacterial activity against Bacillus subtilis ATCC 6051 at 200 ug/disk by standard disk assay; type: functional; settings: read-out: IZ
In short: (§1)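 Paper-disk diffusion assay with 200 µg of test material loaded per disk. Activity was read as the zone of inhibition, recorded in mm.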

Staphylococcus aureus = assay: Antibacterial activity against Staphylococcus aureus ATCC 29213 at 200 ug/disk by standard disk assay; type: functional; settings: read-out: IZ; in short: as §1
Candida albicans = assay: Antifungal activity against Candida albicans ATCC 90029 at 200 ug/disk by standard disk assay; type: functional, organism-based
Aspergillus flavus = assay: Antifungal activity against Aspergillus flavus NRRL 6541 at 200 ug/disk by standard disk assay; type: functional, organism-based

## CC[C@H](O)c1oc(=O)cc(OC)c1CO
Bacillus subtilis
  zone of inhibition at 200 µg/disc: 8 mm
Staphylococcus aureus
  zone of inhibition at 200 µg/disc: 14 mm
Candida albicans
  Activity: inactive

## CCC1OC(=O)c2c(OC)cc(=O)oc21 (stereo not drawn) [ANNULARIN F]
Bacillus subtilis
  zone of inhibition at 200 µg/disc: 8 mm
Candida albicans
  Activity: inactive

## CCCc1oc(=O)cc(OC)c1C
Aspergillus flavus
  Activity: inactive

## CCCc1oc(=O)cc(OC)c1CO
Bacillus subtilis
  zone of inhibition at 200 µg/disc: 8 mm
Candida albicans
  Activity: inactive

From ChEMBL document CHEMBL1147227, “Annularins A-H: new polyketide metabolites from the freshwater aquatic fungus Annulatascus triseptatus” (2003)
